In the library only some 1.6% were active in any assay of this set; here they are far more common.
GSTO1 inh = blocks human GSTO1 in RBBP9 counter-screen. P78417. recombinant GSTO1, activity-based probe fluorescence polarization. inhibition, % at 5.96 µM. hit rate 1.1% among 300,000. AID 1974;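 active means inhibition above the campaign mean inhibition plus 3 SD, cut at about 35% in these data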;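 further: 0% = GSTO1-1 with DMSO and 100% = wells lacking GSTO1-1 enzyme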
CTSL1 counter = counter-screen for PFM18AAP inhibitors: inhibitors of F. hepatica cathepsin L1. recombinant F. hepatica cathepsin L1, Z-Leu-Arg-MCA fluorescence. inhibition, % at 5.96 µM. hit rate 0.49% among 300,000. AID 1906;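 active means inhibition above the mean of all tested compounds plus 3 SD, set per screening campaign, cut at about 17% in these data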;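 further: 0% = plate median of test compound wells and 100% = 1 µM Z-Phe-Ala-diazomethylketone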
UCH37 DUB inh = blocks the human deubiquitinase UCH37; purified proteasome/UCH37, Ub-AMC cleavage fluorescence; inhibition, % (test concentration not listed); hit rate 0.33% among 330,000;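 active means mean inhibition over replicate wells above about 20%, limit read from the data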;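 further: 0% = compound-free wells with enzyme and 100% = wells lacking proteasome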
Target sequence (Q9Y5K5 whole entry, looked up): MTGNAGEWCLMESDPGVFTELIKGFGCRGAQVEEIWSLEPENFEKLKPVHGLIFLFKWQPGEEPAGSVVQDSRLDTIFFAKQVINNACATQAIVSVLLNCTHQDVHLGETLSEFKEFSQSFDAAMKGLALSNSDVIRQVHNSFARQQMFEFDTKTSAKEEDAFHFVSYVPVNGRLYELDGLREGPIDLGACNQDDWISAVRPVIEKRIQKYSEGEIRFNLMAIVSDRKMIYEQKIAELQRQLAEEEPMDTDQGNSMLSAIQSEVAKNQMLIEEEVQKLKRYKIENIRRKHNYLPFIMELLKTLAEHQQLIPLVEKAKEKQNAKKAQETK
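Reagent: Ub-AMC substrate; assay system: Proteasome-associated human UCH37 deubiquitinase; controls: no-proteasome and no-compound wells; read-out: % inhibition of Ub-AMC cleavage fluorescence; timing: 30 min preincubation with enzyme, 25 min cleavage at room temperature; signal: AMC fluorescence from Ub-AMC cleavage, excitation 355 nm, emission 460 nm; buffer or medium: Tris-HCl pH 7.4 plus ovalbumin, ATP-MgCl2, DTT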
PAD4 FP inh = PAD4 (human) enzyme inhibition; recombinant PAD4, RCA probe fluorescence polarization; hit rate 0.41% among 330,000; AID 485272; inhibition, % at 6.36 µM;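 active means percent inhibition above a cutoff equal to the mean of all tested compounds plus 3 SD, cut at about 15% in these data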;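 further: 0% = PAD4 with RCA probe and DMSO and 100% = probe without PAD4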
TDP2 absorb = TDP2 (human) inhibition, absorbance primary screen. AID 720702. hit rate 0.34% among 370,000. inhibition, % at 12.8 µM. O95551. recombinant TDP2, T5PNP hydrolysis, p-nitrophenol absorbance 415 nm;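 active means inhibition above the mean of all tested compounds plus 3 SD, set per campaign, cut at about 25% in these data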;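 further: 0% = DMSO with enzyme and 100% = buffer with substrate but no TDP2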
Target sequence (O95551 whole entry, looked up): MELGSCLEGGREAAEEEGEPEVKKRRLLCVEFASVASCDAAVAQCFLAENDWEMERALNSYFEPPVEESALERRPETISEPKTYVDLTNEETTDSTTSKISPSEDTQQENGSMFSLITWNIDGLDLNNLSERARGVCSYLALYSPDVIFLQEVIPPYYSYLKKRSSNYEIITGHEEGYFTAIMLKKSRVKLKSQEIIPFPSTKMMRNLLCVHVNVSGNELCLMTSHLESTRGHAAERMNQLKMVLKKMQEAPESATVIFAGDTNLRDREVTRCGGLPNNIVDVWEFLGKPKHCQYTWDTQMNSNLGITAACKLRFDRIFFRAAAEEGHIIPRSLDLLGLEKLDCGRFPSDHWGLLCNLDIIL
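Assay system: recombinant human TDP2 / Reagent: T5PNP substrate at 5 mM, a TopII-DNA adduct mimic / Measured by: epi absorbance from released p-nitrophenol / Evaluation: % inhibition relative to enzyme-containing and enzyme-free wells / Control set: enzyme-free and DMSO wells / Replicates: each compound tested once, singlicate / Schedule: enzyme reaction with compound for 2 h at 37 °C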
HKDC1 inh = HKDC1 (human) hexokinase inhibition. Q2TB90. recombinant HKDC1, G6PDH/diaphorase resazurin coupled fluorescence. inhibition, % at 20 µM. hit rate 0.16% among 340,000;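 active means inhibition above about 35% when tested at 20 µM, limit read from the data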;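 further: plate controls were DMSO wells with enzyme for no effect and DMSO wells lacking enzyme for full effect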
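Assay system: in-house recombinant HK5 (HKDC1) enzyme. Input: HKDC1 at 5 µg/mL. Medium: Tris pH 8.0 buffer with MgCl2, Tween-20, BSA, BME. Dosing: single 20 µM dose. Schedule: 90 min reaction incubation at room temperature, dark. Signal: resazurin-to-resorufin fluorescence via G6PDH and diaphorase coupling, 525/613 nm. Controls: DMSO-enzyme wells negative, buffer-substituted wells positive.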
TDP2 confirm = confirmation of human TDP2 inhibitors; recombinant human TDP2, absorbance read-out; hit rate 22% among 1,100; shares compounds with TDP2 absorb; inhibition, % at 12.8 µM; in the data active means inhibition above about 25%;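 further: 0% = vehicle with enzyme and 100% = no enzyme buffer only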
* hit, by the source's call; · = no result given.

SMILES | GSTO1 inh | CTSL1 counter | UCH37 DUB inh | PAD4 FP inh | TDP2 absorb | HKDC1 inh | TDP2 confirm
O=[N+]([O-])c1ccc(S(=O)(=O)NCC2COc3ccccc3O2)cc1 (centres undefined) | 12 | 4 | 6 | 3 | 25* | 1 | -1
Cn1c(=O)[nH]c(=O)c2c1nc(N1CCNCC1)n2Cc1ccccc1 | 4 | 2 | 2 | 0 | 26* | -1 | 5
O=c1cc(-c2ccccc2)[nH]n1-c1ccccc1 | · | · | -1 | · | 76* | 4 | -3
O=C(CCN1C(=O)/C(=C/c2ccco2)SC1=S)Nc1ccc(O)cc1C(=O)O | · | · | 4 | · | 27* | 25 | -4
NC(=O)c1sc2nc(-c3ccccc3)c3c(c2c1N)CCCC3 | 7 | 4 | -135 | 2 | 2 | 4 | ·
O=C(CN1C(=O)S/C(=C\c2ccc(F)cc2)C1=O)Nc1cccc(S(=O)(=O)NCc2ccco2)c1 | -1 | -1 | 6 | 1 | 27* | 5 | 0
CCOc1cccc(C(c2c(C)n(C)n(-c3ccccc3)c2=O)c2c(C)n(C)n(-c3ccccc3)c2=O)c1OC | -6 | 0 | 1 | -5 | 3 | -1 | ·
Cc1ccc(COc2ccc(C=NNC(=O)c3ccc(CN4CCOCC4)cc3)cc2)cc1 | · | · | 4 | · | · | · | ·
CC(=O)Nc1ccc(NCN2C(=O)C3C4CCC(C4)C3C2=O)cc1 (centres undefined) | 6 | -4 | 1 | 1 | 32* | -3 | 8
COc1ccc(C2CC(=O)Oc3cc(O)ccc32)cc1 (centres undefined) | · | · | · | 0 | -14 | 24 | ·
CCS(=O)(=O)c1nc(S(=O)(=O)c2ccc(C)cc2)c(N2CCN(CCO)CC2)s1 | -1 | 1 | 5 | -2 | 25* | -4 | 4
COc1ccc2occ(C(=O)c3ccccc3)c2c1 | 15 | 3 | 5 | 5 | -2 | -2 | ·
Cn1c(N)c(C(=O)COC(=O)COc2cc(Cl)c(Cl)cc2Cl)c(=O)n(C)c1=O | · | · | 6 | -1 | -5 | -8 | ·
COc1ccccc1NC(=O)CSCc1cc(=O)n2ccsc2n1 | 0 | 3 | 3 | 5 | -3 | -7 | ·
CC(C)(C)N1C(=O)[C@H]2[C@@H](c3ccc(Br)cc3)N3C(=O)N(c4cccc(Br)c4)C(=O)[C@@]3(Cc3ccccc3)[C@H]2C1=O | -1 | -1 | 1 | -6 | · | 4 | ·
COc1cc(O)c(NC(C)=O)c2nonc12 | 7 | -3 | 7 | 9 | 48* | 4 | 24
COc1ccc(C=NNc2nc(N)cc(Cl)n2)cc1OC | · | · | 12 | · | · | · | ·
O=C(Nc1ccc(S(=O)(=O)NCc2ccccc2)cc1)c1ccc(Br)o1 | -11 | 0 | 2 | -7 | -4 | 2 | ·
Cc1nn(-c2ccccc2)c(Cl)c1C=NNC(=O)c1cnccn1 | · | · | -9 | · | · | · | ·
COc1ccc(NC(C)C(=O)NN=Cc2ccc([N+](=O)[O-])s2)cc1 (centres undefined) | · | · | 10 | · | · | · | ·
COc1cc(NS(=O)(=O)c2ccc(NC(=S)NC(=O)/C=C/c3ccco3)cc2)ncn1 | · | · | 8 | · | 36* | 4 | 41*
O=C(Nc1c(-c2ccccc2)[nH][nH]c1=O)c1cccs1 | · | · | · | · | 42* | · | 15
COc1ccc(C(=O)NCCNc2nc3ccc(C)cc3cc2C#N)cc1 | 7 | -2 | -43 | 0 | -3 | -4 | ·
COc1cc(C(=S)N2CCCCC2)ccc1OCC(=O)Nc1ccc(F)cc1 | 3 | -3 | 3 | -1 | 51* | 5 | -4
C(=NN1CCOCC1)c1ccsc1 | · | · | 0 | · | · | · | ·
SMILES | GSTO1 inh | CTSL1 counter | UCH37 DUB inh | PAD4 FP inh | TDP2 absorb | HKDC1 inh | TDP2 confirm
CC1=NN(C(=O)COc2ccccc2)C(O)(c2ccccc2)C1 (centres undefined) | 3 | 0 | 0 | -2 | -10 | 14 | ·
CC(Cc1ccccc1)=NNC(=O)CCCCCC(=O)NN=C(C)Cc1ccccc1 | · | · | 0 | · | · | · | ·
CCN(CC)c1ccc2cc(-c3nc(-c4cc5ccccc5oc4=O)cs3)c(=O)oc2c1 | · | · | 6 | · | 32* | 4 | 5
COCC(C)n1c(C)cc(C(=O)COC(=O)CCc2nc3ccccc3c(=O)[nH]2)c1C (centres undefined) | -13 | 4 | -2 | -2 | 31* | -2 | 11
COc1cccc(C2/C(=C(\O)c3ccc4c(c3)OCCO4)C(=O)C(=O)N2CC2CCCO2)c1 (centres undefined) | · | · | 13 | · | 35* | 10 | 3
Cc1ccc(-n2nc3c(c2NC(=O)C2CC2)CS(=O)(=O)C3)cc1 | 2 | -2 | 2 | 1 | 27* | -5 | 7
O=C(NC(=S)Nc1ccccc1Cl)c1cncc(Br)c1 | 4 | 1 | 2 | -3 | 27* | -2 | -4
COc1ccc(NC(=O)c2ccc(-n3c(C)ccc3C)cc2)c(OC)c1 | 12 | 2 | 0 | 0 | 30* | 2 | -9
CC(=NNC(=O)c1ccc(Br)o1)c1ccncc1 | · | · | -13 | · | · | · | ·
COC(=O)CCC(=O)OC1(C)C(=O)C=C2C=C(C3CC3)N(c3ccccc3)C=C2C1=O (centres undefined) | 30 | 1 | 0 | 11 | 12 | 16 | ·
CCC(C)[C@@H](NC(=O)OC(C)(C)C)c1nnc(S(=O)(=O)Cc2cccc(C)c2)o1 (some centres undefined) | · | · | -1 | · | 10 | 1 | ·
O=C1c2nccnc2C(=O)N1c1ccc(C(F)(F)F)cc1 | -7 | 2 | · | 1 | 28* | -4 | 1
CCCC(=O)NC(c1cccs1)c1cc([N+](=O)[O-])c2cccnc2c1O (centres undefined) | -4 | 3 | 13 | -4 | 5 | -9 | ·
CC(CCc1ccccc1)NC(=O)CNC(=O)N1CC(=O)Nc2ccccc21 (centres undefined) | -24 | -1 | 1 | -1 | 25* | 1 | 9
COc1ccc(Cc2nnc(SCC(=O)NC(C)c3ccccc3)o2)cc1 (centres undefined) | -3 | -2 | 4 | -1 | 72* | 6 | -6
N#Cc1ccc2c(=O)n(-c3ccccc3)sc2c1 | · | · | · | · | 7 | · | ·
Cc1ccc(NC2=C/C(=N/S(=O)(=O)c3cccs3)c3ccccc3C2=O)cc1 | 65* | 60* | · | 11 | 36* | 7 | 41*
COc1ccc2nc(NC(=O)CN3C(=O)NC4(CCCC4)C3=O)sc2c1 | 0 | 2 | 1 | -5 | 63* | -2 | 0
Cc1ccc(-c2nn(-c3ccccc3)cc2CO)cc1 | 1 | 1 | 2 | -3 | 10 | 1 | ·
CN(C)c1ccc(C=c2c3ccccc3n3c2cc(-c2ccc(Cl)cc2)[n+]3C)cc1 | · | · | · | · | 12 | 18 | ·
COc1ccc(C(=O)NNC(=O)CSc2nc3c(c(=O)n(C)c(=O)n3C)n2C)cc1 | 17 | -3 | 1 | -7 | 25* | -6 | 7
COc1ccccc1C=NNC(=O)NN=Cc1ccccc1OC | · | · | 3 | · | -2 | -4 | ·
O=C(Nc1ccccc1)/C(=C/c1ccc([N+](=O)[O-])cc1)NC(=O)c1ccco1 | 17 | 4 | 11 | -4 | 25* | 2 | 3
CN1CCC(C)(C(=O)Nc2cccc(Oc3ccccc3)c2)C1 (centres undefined) | · | · | · | · | 81* | · | 3
CCNc1nnc(-c2ccccc2OC)s1 | 0 | -3 | -45 | -4 | 10 | -3 | ·
CCOc1cc(C=NNC(=O)Cn2nc([N+](=O)[O-])cc2C)ccc1OCc1ccc(F)cc1 | · | · | 4 | · | · | · | ·
